In ChEMBL document CHEMBL2331439 (J Med Chem, 2013) one finds inhibition and IC50 data, which are given here for one compound.

pIC50: −log10 of the molar value. Calls of active or inactive are those of the source. The calls are words filed in the database; no cut-off is given here.

The target of assay [1] is Mitogen-activated protein kinase kinase kinase kinase 4 (Homo sapiens) (UniProt O95819). Kind of assay: Inhibition of recombinant MAP4K4 (unknown origin) at 5 uM by FRET-based Z'-LYTE assay. An outline of the steps: (§1)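 Single-point panel screen at 5 μM in duplicate. ATP is at the apparent Km of each kinase, and the Z'-LYTE FRET peptide substrate is used. Each point has two control wells: a protease control for interference with development and a fluorescence control for interference with the FRET read-out. Values above 100% are treated as maximal inhibition and values below 0% as none.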

For assay [2], the target named is Mitogen-activated protein kinase 8 (Homo sapiens) (UniProt P45983). The assay can be described thus: Inhibition of recombinant MAPK8 (unknown origin) at 5 uM by FRET-based Z'-LYTE assay. An outline of the steps:
as §1

Assay [3] addresses T1, Mitogen-activated protein kinase 14 (Homo sapiens, UniProt Q16539). The assay can be described thus: Inhibition of recombinant MAPK14 (unknown origin) by FRET-based Z'-LYTE assay.
Assay [4] addresses T2, Vascular endothelial growth factor receptor 2 (Homo sapiens, UniProt P35968). Conditions: 5 uM.
Assay [5] concerns the target CDK9/cyclin T1 (Homo sapiens) (UniProt O60563+P50750). Kind of assay: Inhibition of recombinant CDK9/cyclin T1 (unknown origin) at 5 uM after 1 hr by FRET-based adapta assay. The assay is classed as protein-complex assay. Summed up: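 After inhibitor and all reaction components are added, the reaction runs for 1 h. ADP formed by the kinase displaces an antibody-tracer complex, so reduced ADP gives a high TR-FRET signal. Inhibition is calculated against a control.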

Assay [6] has as its target Activin receptor type-1B (Homo sapiens) (UniProt P36896). The assay can be described thus: Inhibition of recombinant ACVR1B (unknown origin) at 5 uM by FRET-based Z'-LYTE assay. An outline of the steps: as §1
The target in assay [7] is Fibroblast growth factor receptor 1 (Homo sapiens) (UniProt P11362). The assay can be described thus: Inhibition of recombinant FGFR1 (unknown origin) at 5 uM by FRET-based Z'-LYTE assay. An outline of the steps:
as §1

Assay [8] has as its target Ribosomal protein S6 kinase alpha-3 (Homo sapiens) (UniProt P51812). Kind of assay: Inhibition of recombinant RPS6KA3 (unknown origin) at 5 uM by FRET-based Z'-LYTE assay. An outline of the steps:
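Z'-LYTE FRET peptide (coumarin/fluorescein) phosphorylation was followed by protease development. Wells included a protease control for interference with development and a fluorescence control for interference with the FRET read. Values above 100% or below 0% were treated as maximal or no inhibition.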

Assay [9] concerns the target Casein kinase I isoform gamma-2 (Homo sapiens) (UniProt P78368). Kind of assay: Inhibition of recombinant CSNK1G2 (unknown origin) at 5 uM by FRET-based Z'-LYTE assay. Summed up:
as §1

Assay [10] concerns the target Mitogen-activated protein kinase 1 (Homo sapiens, UniProt P28482). Kind of assay: Competitive inhibition of recombinant ERK2 (unknown origin) by FRET-based Z'-LYTE assay.
Assay [11] addresses T2, Vascular endothelial growth factor receptor 2. Kind of assay: Inhibition of recombinant KDR (unknown origin) by FRET-based Z'-LYTE assay.
For assay [12], the target named is Ribosomal protein S6 kinase beta-1 (Homo sapiens, UniProt P23443). The assay can be described thus: Inhibition of recombinant RPS6K1 (unknown origin) by FRET-based Z'-LYTE assay.
Assay [13] has as its target Insulin receptor (Homo sapiens) (UniProt P06213). The assay can be described thus: Inhibition of recombinant INSR (unknown origin) at 5 uM by FRET-based Z'-LYTE assay. An outline of the steps:
as §1

Assay [14] addresses MAP kinase-activated protein kinase 2 (Homo sapiens, UniProt P49137). The assay can be described thus: Inhibition of recombinant MAPKAPK2 (unknown origin) by FRET-based Z'-LYTE assay.
The target of assay [15] is Tyrosine-protein kinase BTK (Homo sapiens) (UniProt Q06187). Kind of assay: Inhibition of recombinant BTK (unknown origin) at 5 uM by FRET-based Z'-LYTE assay. An outline of the steps:
as §1

The target in assay [16] is Hepatocyte growth factor receptor (Homo sapiens) (UniProt P08581). Kind of assay: Inhibition of recombinant MET (unknown origin) at 5 uM by FRET-based Z'-LYTE assay. An outline of the steps: as §1
Sequence of Hepatocyte growth factor receptor (Homo sapiens) (P08581 whole entry): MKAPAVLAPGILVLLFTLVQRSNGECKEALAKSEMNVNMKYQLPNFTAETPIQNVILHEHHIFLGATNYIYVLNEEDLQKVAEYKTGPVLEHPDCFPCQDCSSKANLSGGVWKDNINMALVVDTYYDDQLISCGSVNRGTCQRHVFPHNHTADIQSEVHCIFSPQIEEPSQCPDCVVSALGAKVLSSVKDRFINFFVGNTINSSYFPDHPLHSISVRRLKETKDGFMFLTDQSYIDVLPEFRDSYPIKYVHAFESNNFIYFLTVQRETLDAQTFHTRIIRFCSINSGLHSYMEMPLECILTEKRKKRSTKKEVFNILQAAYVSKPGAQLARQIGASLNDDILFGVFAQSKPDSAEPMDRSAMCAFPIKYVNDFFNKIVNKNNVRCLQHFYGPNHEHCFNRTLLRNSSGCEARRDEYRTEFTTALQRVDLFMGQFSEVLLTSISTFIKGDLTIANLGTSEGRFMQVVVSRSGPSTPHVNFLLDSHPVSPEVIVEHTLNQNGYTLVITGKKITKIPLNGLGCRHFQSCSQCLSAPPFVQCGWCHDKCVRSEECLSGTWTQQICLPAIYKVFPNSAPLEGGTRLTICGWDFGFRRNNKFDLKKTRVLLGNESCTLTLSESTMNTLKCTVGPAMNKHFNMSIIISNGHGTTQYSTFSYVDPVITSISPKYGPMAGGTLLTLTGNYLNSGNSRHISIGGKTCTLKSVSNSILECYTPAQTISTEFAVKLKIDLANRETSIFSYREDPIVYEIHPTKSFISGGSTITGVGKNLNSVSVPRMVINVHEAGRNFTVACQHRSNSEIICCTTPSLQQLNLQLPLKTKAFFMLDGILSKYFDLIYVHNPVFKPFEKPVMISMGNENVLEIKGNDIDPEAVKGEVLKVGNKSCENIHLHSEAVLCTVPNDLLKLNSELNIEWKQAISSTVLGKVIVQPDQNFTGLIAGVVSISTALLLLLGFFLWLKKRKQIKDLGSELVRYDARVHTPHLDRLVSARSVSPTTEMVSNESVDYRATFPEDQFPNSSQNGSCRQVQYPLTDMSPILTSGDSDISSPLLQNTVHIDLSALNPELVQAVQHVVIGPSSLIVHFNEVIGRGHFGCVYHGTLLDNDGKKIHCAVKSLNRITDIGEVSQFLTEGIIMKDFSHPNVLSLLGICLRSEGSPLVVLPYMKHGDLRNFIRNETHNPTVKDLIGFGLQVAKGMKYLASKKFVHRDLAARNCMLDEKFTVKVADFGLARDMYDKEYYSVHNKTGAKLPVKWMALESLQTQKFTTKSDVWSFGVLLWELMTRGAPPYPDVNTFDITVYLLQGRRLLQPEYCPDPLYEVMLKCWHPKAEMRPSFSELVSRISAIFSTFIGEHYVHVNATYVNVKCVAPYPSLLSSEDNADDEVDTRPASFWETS
Assay [17] addresses Epidermal growth factor receptor (Homo sapiens) (UniProt P00533). The assay can be described thus: Inhibition of recombinant EGFR (unknown origin) at 5 uM by FRET-based Z'-LYTE assay. An outline of the steps:
as §1

In assay [18] the target is High affinity nerve growth factor receptor (Homo sapiens) (UniProt P04629). The assay can be described thus: Inhibition of recombinant NTRK1 (unknown origin) at 5 uM by FRET-based Z'-LYTE assay. An outline of the steps:
as §1

Assay [19] addresses RAC-alpha serine/threonine-protein kinase (Homo sapiens, UniProt P31749). The assay can be described thus: Inhibition of recombinant AKT1 (unknown origin) at 5 uM by FRET-based Z'-LYTE assay. An outline of the steps:
as §1

For assay [20], the target named is Interleukin-1 receptor-associated kinase 4 (Homo sapiens) (UniProt Q9NWZ3). Kind of assay: Inhibition of recombinant IRAK4 (unknown origin) at 5 uM by FRET-based Z'-LYTE assay. An outline of the steps:
as §1

Assay [21] has as its target T1, Mitogen-activated protein kinase 14. The assay can be described thus: Inhibition of recombinant MAPK14 (unknown origin) at 5 uM by cascade reaction assay.

T2 sequence (P35968 whole entry): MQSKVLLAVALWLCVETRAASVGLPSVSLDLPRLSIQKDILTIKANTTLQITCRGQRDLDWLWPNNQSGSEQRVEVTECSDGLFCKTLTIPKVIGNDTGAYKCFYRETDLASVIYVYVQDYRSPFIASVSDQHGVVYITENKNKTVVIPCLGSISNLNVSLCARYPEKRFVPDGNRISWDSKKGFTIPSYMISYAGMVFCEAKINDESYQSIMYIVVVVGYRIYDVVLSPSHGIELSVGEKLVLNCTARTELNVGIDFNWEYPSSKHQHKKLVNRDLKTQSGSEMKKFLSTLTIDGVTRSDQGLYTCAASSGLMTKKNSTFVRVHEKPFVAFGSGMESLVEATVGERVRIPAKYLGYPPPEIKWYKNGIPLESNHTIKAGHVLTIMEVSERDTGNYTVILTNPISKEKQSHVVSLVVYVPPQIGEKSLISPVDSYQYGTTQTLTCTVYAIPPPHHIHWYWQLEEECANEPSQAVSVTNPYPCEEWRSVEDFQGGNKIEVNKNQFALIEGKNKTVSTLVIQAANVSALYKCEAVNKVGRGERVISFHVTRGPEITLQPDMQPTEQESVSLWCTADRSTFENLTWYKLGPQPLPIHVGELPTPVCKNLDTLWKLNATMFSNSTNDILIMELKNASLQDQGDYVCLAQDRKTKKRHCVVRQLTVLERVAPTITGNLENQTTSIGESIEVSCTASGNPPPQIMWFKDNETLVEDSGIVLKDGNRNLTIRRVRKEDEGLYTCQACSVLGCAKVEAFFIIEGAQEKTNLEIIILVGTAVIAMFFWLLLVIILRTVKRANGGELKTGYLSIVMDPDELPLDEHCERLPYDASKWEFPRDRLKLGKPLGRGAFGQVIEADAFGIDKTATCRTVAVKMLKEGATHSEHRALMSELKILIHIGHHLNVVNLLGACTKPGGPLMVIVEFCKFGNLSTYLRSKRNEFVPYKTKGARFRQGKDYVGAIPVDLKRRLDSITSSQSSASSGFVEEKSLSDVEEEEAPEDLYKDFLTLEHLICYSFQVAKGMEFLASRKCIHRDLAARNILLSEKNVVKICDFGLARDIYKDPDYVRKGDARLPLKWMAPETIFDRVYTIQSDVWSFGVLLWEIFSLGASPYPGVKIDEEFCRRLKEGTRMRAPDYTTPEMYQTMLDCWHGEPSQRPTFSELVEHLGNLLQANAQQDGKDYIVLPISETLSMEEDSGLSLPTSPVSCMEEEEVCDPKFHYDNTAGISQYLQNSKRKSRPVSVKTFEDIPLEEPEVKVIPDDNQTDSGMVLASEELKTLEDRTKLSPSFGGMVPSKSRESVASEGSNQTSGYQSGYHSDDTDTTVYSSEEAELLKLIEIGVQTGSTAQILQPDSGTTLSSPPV
T1 sequence (Q16539 whole entry): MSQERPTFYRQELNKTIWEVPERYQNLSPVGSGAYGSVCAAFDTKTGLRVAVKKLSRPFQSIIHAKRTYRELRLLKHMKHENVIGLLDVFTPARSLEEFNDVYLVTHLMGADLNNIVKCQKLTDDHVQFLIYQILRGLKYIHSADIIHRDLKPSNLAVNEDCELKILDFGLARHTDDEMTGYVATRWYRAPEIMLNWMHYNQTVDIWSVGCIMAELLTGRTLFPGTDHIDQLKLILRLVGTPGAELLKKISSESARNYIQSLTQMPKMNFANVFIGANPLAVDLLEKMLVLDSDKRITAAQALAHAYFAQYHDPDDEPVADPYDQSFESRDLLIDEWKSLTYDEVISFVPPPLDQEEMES
Sequence of Ribosomal protein S6 kinase alpha-3 (Homo sapiens) (P51812 whole entry): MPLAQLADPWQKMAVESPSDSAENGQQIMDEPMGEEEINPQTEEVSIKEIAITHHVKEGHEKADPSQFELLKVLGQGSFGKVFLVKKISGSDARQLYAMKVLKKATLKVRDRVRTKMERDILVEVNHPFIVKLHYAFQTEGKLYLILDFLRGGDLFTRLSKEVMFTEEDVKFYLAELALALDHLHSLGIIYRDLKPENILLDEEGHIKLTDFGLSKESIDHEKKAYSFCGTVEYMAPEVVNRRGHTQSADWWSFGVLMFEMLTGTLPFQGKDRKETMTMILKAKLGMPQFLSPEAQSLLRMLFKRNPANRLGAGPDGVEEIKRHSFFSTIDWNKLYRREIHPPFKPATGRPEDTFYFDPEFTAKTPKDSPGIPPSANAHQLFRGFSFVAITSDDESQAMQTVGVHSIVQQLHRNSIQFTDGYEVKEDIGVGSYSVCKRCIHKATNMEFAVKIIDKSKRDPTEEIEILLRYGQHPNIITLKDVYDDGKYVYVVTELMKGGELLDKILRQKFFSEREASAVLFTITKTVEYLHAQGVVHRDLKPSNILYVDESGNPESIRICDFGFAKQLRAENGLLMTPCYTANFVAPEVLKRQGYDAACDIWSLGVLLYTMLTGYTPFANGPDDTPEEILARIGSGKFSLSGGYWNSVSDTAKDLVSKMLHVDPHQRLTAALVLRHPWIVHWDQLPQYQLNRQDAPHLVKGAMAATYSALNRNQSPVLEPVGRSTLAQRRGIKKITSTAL
Sequence of Casein kinase I isoform gamma-2 (Homo sapiens) (P78368 whole entry, looked up, canonical isoform): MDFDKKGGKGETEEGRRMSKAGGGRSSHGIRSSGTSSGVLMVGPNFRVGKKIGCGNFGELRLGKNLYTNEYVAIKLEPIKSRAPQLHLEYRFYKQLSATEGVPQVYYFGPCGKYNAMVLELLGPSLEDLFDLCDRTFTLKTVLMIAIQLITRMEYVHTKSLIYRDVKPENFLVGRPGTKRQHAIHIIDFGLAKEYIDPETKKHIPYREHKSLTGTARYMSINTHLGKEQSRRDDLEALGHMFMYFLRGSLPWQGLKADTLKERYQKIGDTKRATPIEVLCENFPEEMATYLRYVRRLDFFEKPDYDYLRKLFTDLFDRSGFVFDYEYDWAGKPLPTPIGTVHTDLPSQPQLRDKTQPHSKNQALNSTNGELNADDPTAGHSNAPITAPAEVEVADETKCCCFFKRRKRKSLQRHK
Sequence of Tyrosine-protein kinase BTK (Homo sapiens) (Q06187 whole entry): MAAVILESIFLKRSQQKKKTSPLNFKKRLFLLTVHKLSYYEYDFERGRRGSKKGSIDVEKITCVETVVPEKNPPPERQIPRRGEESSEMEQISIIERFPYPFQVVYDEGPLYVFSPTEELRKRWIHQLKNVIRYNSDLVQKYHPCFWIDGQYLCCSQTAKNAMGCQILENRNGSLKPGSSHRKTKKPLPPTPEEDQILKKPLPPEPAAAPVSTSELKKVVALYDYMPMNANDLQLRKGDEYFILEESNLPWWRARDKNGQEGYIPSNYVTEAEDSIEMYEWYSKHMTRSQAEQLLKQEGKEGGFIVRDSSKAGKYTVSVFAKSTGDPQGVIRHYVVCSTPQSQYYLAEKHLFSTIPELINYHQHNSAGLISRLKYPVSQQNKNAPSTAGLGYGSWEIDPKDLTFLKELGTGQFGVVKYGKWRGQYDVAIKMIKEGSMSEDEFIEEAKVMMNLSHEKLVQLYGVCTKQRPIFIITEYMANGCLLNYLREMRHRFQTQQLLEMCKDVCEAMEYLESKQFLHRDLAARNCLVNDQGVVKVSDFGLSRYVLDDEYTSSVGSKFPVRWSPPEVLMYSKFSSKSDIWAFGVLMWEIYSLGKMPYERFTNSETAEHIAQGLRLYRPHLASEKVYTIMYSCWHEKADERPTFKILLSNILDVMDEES

In general, inhibition refers to the drop in the measured response relative to a control, in per cent. Broadly, the pIC50 is the negative decadic logarithm of the IC50, by convention in mol/L. In the case of `O=C1/C(=C/c2ccccn2)CNC/C1=C\c1ccccn1`, the inhibition was 72% in assay [1]; 16% in assay [2]; 89% in assay [4]; 26% in [5]; 1% in assay [6]; 66% in assay [7]. In addition, the inhibition in [8] is 77%; in assay [9], 12%; in [13], 15%; in assay [15] it was 44%; in assay [16], 75%; in assay [17], -9%. Further, the inhibition in assay [18] was 25%; in assay [19] it was 107%; in [20], 5%; in assay [21] it was 104%. Moreover, the negative logarithm of the IC50 (pIC50) in assay [3] was 4.46; in assay [11], 6.18; in [12] it was 5.85; in assay [14], 5.17. The inhibition result in assay [10] was “Active”.
